From PubChem BioAssay
ATG4B inh = blocks human ATG4B protease cleavage of LC3 substrate; Q9Y4P1; ATG4B cleavage of LC3-PLA2, NBD-HPC fluorescence, 1 h; inhibition, % at 8.33 µM; 340,000 compounds, 0.51% hits; AID 504462; in the data active = inhibition above about 40%
MEKK2 mut-MEK5 = signal of MEK5 binding to mutant human MEKK2 PB1 domain; bead flow cytometry, Alexa488-MEK5 binding to MEKK2 mutant; percent response, % at 10 µM; 290,000 compounds, 0.35% hits; AID 1530; in the data active = percent response above about 24%, passing the limit was not always enough
MEKK3 PB1 HTS = modulators (inhibitors or enhancers) of MEK5 binding to human MEKK3 PB1 domain; Q99759; bead-based flow cytometry, Alexa488-MEK5 binding to MEKK3; actives lie on both sides; 0 = blocked by unlabeled MEK5, 100 = vehicle; binding response (% of control), % at 10 µM; 290,000 compounds, 1.4% hits; AID 1529;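 active = binding response more than 3 SD above or below the average of its plate-row segment, actives on both sides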;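 also: Alexa488 bead fluorescence after subtracting the streptavidin-only scavenger bead signal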
Target sequence (Q99759 whole entry, looked up, the tested form may be a part): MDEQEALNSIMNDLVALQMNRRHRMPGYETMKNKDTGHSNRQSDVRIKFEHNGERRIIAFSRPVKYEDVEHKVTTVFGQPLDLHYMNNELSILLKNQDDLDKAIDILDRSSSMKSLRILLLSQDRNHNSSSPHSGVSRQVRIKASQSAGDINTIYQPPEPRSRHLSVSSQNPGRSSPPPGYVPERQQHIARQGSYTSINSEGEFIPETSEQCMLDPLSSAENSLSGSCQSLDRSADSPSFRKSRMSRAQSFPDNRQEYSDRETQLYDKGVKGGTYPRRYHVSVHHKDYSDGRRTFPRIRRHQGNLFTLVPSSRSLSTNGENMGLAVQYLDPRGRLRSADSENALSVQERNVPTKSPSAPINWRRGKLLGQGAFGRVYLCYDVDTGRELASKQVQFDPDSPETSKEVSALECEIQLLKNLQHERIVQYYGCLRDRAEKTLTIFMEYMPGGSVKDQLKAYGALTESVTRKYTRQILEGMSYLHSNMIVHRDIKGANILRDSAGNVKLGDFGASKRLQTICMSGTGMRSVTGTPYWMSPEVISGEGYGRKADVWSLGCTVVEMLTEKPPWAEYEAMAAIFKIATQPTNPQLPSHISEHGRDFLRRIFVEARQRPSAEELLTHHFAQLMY
Beta2AR agonist = human beta-2 adrenergic receptor agonism by FAP | P07550 | Am2.2-beta2AR cells, FAP receptor internalization, flow cytometry | response, % (no concentration beside the values) | 340,000 compounds, 0.43% hits;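 active = response above a set limit, near 3 SD of response in nonfluorescent compounds, cut at about 42% in these data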
MEKK2 WT-MEK5 = raises or lowers MEK5 binding to wildtype human MEKK2 PB1 domain. 290,000 compounds, 1.1% hits. binding response (% of control), % at 10 µM. Q9Y2U5. bead flow cytometry, Alexa488-MEK5 binding to MEKK2 WT; actives lie on both sides; in the data active = binding response below about 67% or above about 130%
Dynein cargo inh = blocks dynein driven cargo transport along microtubules; 3617.4 mouse cells, GR-EGFP nuclear translocation imaging; test concentration mostly 20 µM; stimulated with dexamethasone, 1 µM; active compounds read low; 220,000 compounds, 0.47% hits; z-score, hits read low; AID 1381;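 active = plate z-score of nuclear minus cytoplasmic receptor signal below a set negative limit, without overly bright fluorescence or cell loss, cut at about -3.5 in these data, passing the limit was not always enough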;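 also: z-score of nuclear minus cytoplasmic ring GR-EGFP intensity difference per well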
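Also added – dexamethasone, 1.0 µM final · Buffer or medium – tet-free, stripped-serum medium · Schedule – induction 48 h, compound 1 h, agonist 30 min · Detection – formaldehyde fixation, Hoechst nuclear stain, 10x automated fluorescence imaging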
MEKK2wt confirm = raises or lowers MEK5 binding to wildtype human MEKK2, retest | bead flow cytometry, Alexa488-MEK5 binding to MEKK2 WT; actives lie on both sides | shares compounds with MEKK3 PB1 HTS | 5,900 compounds, 2.4% hits | binding response (% of control), % at 10 µM; in the data active = binding response below about 16% or above about 210%; inactive = in between
MEKK2mut confirm = signal of MEK5 binding to mutant human MEKK2, retest; AID 1893; bead flow cytometry, Alexa488-MEK5 binding to MEKK2 mutant; shares compounds with MEKK3 PB1 HTS; 5,900 compounds, 2% hits; percent response, % at 10 µM; in the data active = percent response mostly above about 71%, no sharp cut-off; inactive = mostly below about 38%;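 also: higher means compound restores mutant binding toward wildtype level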
MEKK3-MEK5 inh = MEKK3-MEK5 PB1 inhibition, single concentration confirmation. 5,900 compounds, 1.8% hits. binding response (% of control), % at 10 µM. shares compounds with MEKK3 PB1 HTS. bead flow cytometry, Alexa488-MEK5 binding to MEKK3; active compounds read low;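 active = binding response below 72% of control, or above a set upper limit, though filed actives all read lower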;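 also: 100% = DMSO only wells and 0% = binding blocked by excess unlabeled MEK5; lower values mean stronger disruption of MEK5 binding to MEKK3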
Starred values were filed as active, the others as inactive; [ ] = dose if it differs, or a comment. An excerpt weighted towards active compounds, which were near 2.9% of everything screened.

For O=C(NCCN1C(=O)S/C(=C\c2ccc(OC(F)F)cc2)C1=O)[C@@H]1CCCN1C(=O)c1cccs1 the results were ATG4B inh -7, MEKK2 mut-MEK5 0, MEKK3 PB1 HTS 131*, Beta2AR agonist 2, MEKK2 WT-MEK5 104, Dynein cargo inh -1.7, MEKK2wt confirm 108, MEKK2mut confirm 11 and MEKK3-MEK5 inh 104.
COc1ccc(S(=O)(=O)NC2CC2)cc1Cl was read as ATG4B inh -4, MEKK2 mut-MEK5 3, MEKK3 PB1 HTS 102, Beta2AR agonist 4 and MEKK2 WT-MEK5 106.
For O=C(CN1CCCC1)NCC12CC3CC(CC(C3)C1)C2 the results were ATG4B inh 9, MEKK2 mut-MEK5 -5, MEKK3 PB1 HTS 82*[inhibitor], Beta2AR agonist -8, MEKK2 WT-MEK5 91, Dynein cargo inh -0.27, MEKK2wt confirm 101, MEKK2mut confirm 3 and MEKK3-MEK5 inh 103.
Screening O=Cc1cc(CCC(=O)O)ccc1O returned ATG4B inh -3, MEKK2 mut-MEK5 1, MEKK3 PB1 HTS 100, Beta2AR agonist -3 and MEKK2 WT-MEK5 103.
Screening Cc1sc2nc(CN3CCCC3)nc(N3CCN(S(=O)(=O)c4cccs4)CC3)c2c1C returned ATG4B inh 25, MEKK2 mut-MEK5 4, MEKK3 PB1 HTS 103, Beta2AR agonist 5, MEKK2 WT-MEK5 145*, Dynein cargo inh -0.19, MEKK2wt confirm 141, MEKK2mut confirm 36 and MEKK3-MEK5 inh 109.
Cc1ccc(C)c(N2CCN(c3cnn(-c4nc5ccccc5s4)c(=O)c3Cl)CC2)c1 was read as ATG4B inh 30, MEKK2 mut-MEK5 1, MEKK3 PB1 HTS 143*, Beta2AR agonist -6, MEKK2 WT-MEK5 107, Dynein cargo inh 0.66, MEKK2wt confirm 109, MEKK2mut confirm 12 and MEKK3-MEK5 inh 108.
`O=S(=O)(Nc1ccc2c(c1)OCO2)c1cccs1` gave ATG4B inh -2, MEKK2 mut-MEK5 8, MEKK3 PB1 HTS 132*, Beta2AR agonist 18, MEKK2 WT-MEK5 128, Dynein cargo inh -0.48, MEKK2wt confirm 104, MEKK2mut confirm 3 and MEKK3-MEK5 inh 108.
`CCN1/C(=C/c2ccc3cc(C)ccc3[n+]2CC)Sc2cc(C)ccc21` gave ATG4B inh 15, MEKK2 mut-MEK5 -4, MEKK3 PB1 HTS 51*[inhibitor], MEKK2 WT-MEK5 11*[inhibitor], Dynein cargo inh -2.6, MEKK2wt confirm 31, MEKK2mut confirm -37 and MEKK3-MEK5 inh 74.
Screening CCN(CC)S(=O)(=O)c1cccc(NC(=O)CC2CCCC2)c1 returned ATG4B inh -3, MEKK2 mut-MEK5 3, MEKK3 PB1 HTS 103, Beta2AR agonist -6 and MEKK2 WT-MEK5 105.
`Cc1c(C(=O)N2CCN(C)CC2)oc2ccc(S(=O)(=O)N3CCOCC3)cc12` gave ATG4B inh -1, MEKK2 mut-MEK5 -16, MEKK3 PB1 HTS 2.0*[inhibitor], Beta2AR agonist -3, MEKK2 WT-MEK5 2.0*[inhibitor], Dynein cargo inh -0.3, MEKK2wt confirm 98, MEKK2mut confirm -2 and MEKK3-MEK5 inh 96.
Screening O=C(/C=C/c1ccccc1Cl)N(Cc1ccccc1)C1CCS(=O)(=O)C1 (stereo unspecified) returned ATG4B inh -24, MEKK2 mut-MEK5 0, MEKK3 PB1 HTS 138*, Beta2AR agonist -9, MEKK2 WT-MEK5 103, Dynein cargo inh -0.16, MEKK2wt confirm 101, MEKK2mut confirm -2 and MEKK3-MEK5 inh 100.
Screening C#CCOCCOCCOCCNc1nc(N2CCN(C(=O)[C@H](CCCCN)n3cc([C@@H](N)CC(C)C)nn3)CC2)nc(N2CCN(C(=O)[C@H](Cc3cc4ccccc4[nH]3)n3cc([C@@H](N)Cc4ccc(O)cc4)nn3)CC2)n1 returned ATG4B inh -4, MEKK2 mut-MEK5 60*, MEKK3 PB1 HTS 113, Beta2AR agonist -6, MEKK2 WT-MEK5 187*, Dynein cargo inh 0.84, MEKK2wt confirm 232*, MEKK2mut confirm 89* and MEKK3-MEK5 inh 110.
Screening Cc1ccc(NS(=O)(=O)c2cc([N+](=O)[O-])ccc2N/N=C/c2sc(N3CCOCC3)nc2-c2ccccc2)c(C)c1 returned ATG4B inh -2, MEKK2 mut-MEK5 49, MEKK3 PB1 HTS 10*[inhibitor], Beta2AR agonist -398, Dynein cargo inh -1.8, MEKK2wt confirm 106, MEKK2mut confirm 3 and MEKK3-MEK5 inh 102.
CCOc1ccc(C(=O)Nc2ccc(NC(=O)c3ccccc3)c(C)c2)cc1[N+](=O)[O-] was read as ATG4B inh -8, MEKK2 mut-MEK5 -1, MEKK3 PB1 HTS 101, Beta2AR agonist -2 and MEKK2 WT-MEK5 105.
Nc1c(C(=O)Nc2ccc3c(c2)OCCO3)nnn1Cc1ccc(Br)cc1 was read as ATG4B inh -7 and Beta2AR agonist -4.
O=C(Nc1cccc(Oc2c(F)c(F)c(F)c(F)c2F)c1)N1C[C@@H]2C[C@@H](C1)c1cccc(=O)n1C2 was read as ATG4B inh -1, MEKK2 mut-MEK5 -3, MEKK3 PB1 HTS 98, Beta2AR agonist -2, MEKK2 WT-MEK5 95 and Dynein cargo inh -0.43.
For CCCC1=NN(C(=O)Cc2ccc(OC)c(OC)c2)C(O)(C(F)(F)F)C1 (stereo unspecified) the results were ATG4B inh -5, MEKK2 mut-MEK5 -3, MEKK3 PB1 HTS 94, Beta2AR agonist 1, MEKK2 WT-MEK5 98 and Dynein cargo inh -0.81.
For CCc1cccc(CC)c1NC(=O)CSc1nnc(CCC(=O)O)c(=O)[nH]1 the results were ATG4B inh -1, MEKK2 mut-MEK5 -2, MEKK3 PB1 HTS 102, Beta2AR agonist -3, MEKK2 WT-MEK5 101 and Dynein cargo inh 0.16.
`CC(=O)N1CCN(C(c2ccccc2)c2ccccc2)CC1` gave ATG4B inh 5, MEKK2 mut-MEK5 -5, MEKK3 PB1 HTS 76, Beta2AR agonist 11 and MEKK2 WT-MEK5 83.
`Cc1ccc(NC(=S)NCCCN2CCOCC2)cc1C` gave ATG4B inh 1, MEKK2 mut-MEK5 1, MEKK3 PB1 HTS 103, Beta2AR agonist 6, MEKK2 WT-MEK5 108 and Dynein cargo inh 1.3.
